Experimental data from ChEMBL document CHEMBL3046946, “Design, synthesis, and insecticidal activities of new N-benzoyl-N'-phenyl-N'-sulfenylureas” (2009).
Converted amounts (≈) assume the structure as drawn.

Columns and labels:
Type in all cases: functional
[1] = system: Mythimna separata; test: Insecticidal activity against fourth-instar larval stage of Mythimna separata (Oriental armyworm) in compound-pretreated corn leaves assessed as mortality at 0.25 mg/l at 25 +/-1degC after 4 days
[2] = system: Mythimna separata; test: Insecticidal activity against fourth-instar larval stage of Mythimna separata (Oriental armyworm) in compound-pretreated corn leaves assessed as mortality at 0.5 mg/l at 25 +/-1degC after 4 days
[3] = system: Mythimna separata; test: Insecticidal activity against fourth-instar larval stage of Mythimna separata (Oriental armyworm) in compound-pretreated corn leaves assessed as mortality at 1 mg/l at 25 +/-1degC after 4 days
[4] = system: Mythimna separata; test: Insecticidal activity against fourth-instar larval stage of Mythimna separata (Oriental armyworm) in compound-pretreated corn leaves assessed as mortality at 2.5 mg/l at 25 +/-1degC after 4 days
[5] = system: Culex pipiens pallens; test: Insecticidal activity against fourth-instar larval stage of Culex pipiens pallens (mosquito) assessed as mortality at 0.0025 mg/l at 25 +/-1degC after 8 days; details: 192 h
How it was run: (§1)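 Compounds dissolved in acetone, then diluted with distilled water to the test concentrations. Twenty fourth-instar larvae were placed in 10 mL of each test solution and reared for 8 days. Mortality was scored on a 0–100 scale, where 0 is no activity and 100 is total kill.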

[6] = system: Culex pipiens pallens; test: Insecticidal activity against fourth-instar larval stage of Culex pipiens pallens (mosquito) assessed as mortality at 0.005 mg/l at 25 +/-1degC after 8 days; details: 192 h; how it was run: as §1
[7] = system: Culex pipiens pallens; test: Insecticidal activity against fourth-instar larval stage of Culex pipiens pallens (mosquito) assessed as mortality at 0.01 mg/l at 25 +/-1degC after 8 days; details: 192 h; how it was run: as §1
[8] = system: Spodoptera exigua; test: Insecticidal activity against third-instar larval stage of Spodoptera exigua in cabbage leaves assessed as mortality at 25 +/-1degC treated for 5 secs before larval infestation measured after 4 days by leaf dip method; details: foliar, 96 h
How it was run: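 Leaf-dip assay. Fresh cabbage leaf disks (1.8 cm diameter) were dipped in test solution for 5 s before larvae were added. LC50 was calculated by Finney probit analysis of the mortality regression lines.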

[9] = system: Plutella xylostella; test: Insecticidal activity against larvae of Plutella xylostella (diamondback moth) in cabbage leaves assessed as mortality at 25 +/-1degC treated for 5 secs before larval infestation measured after 4 days by leafdip method; details: 96 h
How it was run: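 Leaf-dip assay. Cabbage leaf disks (1.8 cm diameter) were dipped in test solution for 5 s, air-dried, and placed in tubes lined with filter paper. Ten second-instar larvae were added per tube. Percent mortality was read 4 days after treatment, in triplicate. LC50 was derived by Finney probit analysis of the mortality regression lines.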

[10] = system: Mythimna separata; test: Insecticidal activity against fourth-instar larval stage of Mythimna separata (Oriental armyworm) in compound-pretreated corn leaves assessed as mortality at 40 mg/l at 25 +/-1degC after 4 days
[11] = system: Culex pipiens pallens; test: Insecticidal activity against fourth-instar larval stage of Culex pipiens pallens (mosquito) assessed as mortality at 1 mg/l at 25 +/-1degC after 8 days; details: 192 h; how it was run: as §1
[12] = system: Culex pipiens pallens; test: Insecticidal activity against fourth-instar larval stage of Culex pipiens pallens (mosquito) assessed as mortality at 2.5 mg/l at 25 +/-1degC after 8 days; details: 192 h; how it was run: as §1
[13] = system: Culex pipiens pallens; test: Insecticidal activity against fourth-instar larval stage of Culex pipiens pallens (mosquito) assessed as mortality at 5 mg/l at 25 +/-1degC after 8 days; details: 192 h; how it was run: as §1
[14] = system: Mythimna separata; test: Insecticidal activity against fourth-instar larval stage of Mythimna separata (Oriental armyworm) in compound-pretreated corn leaves assessed as mortality at 50 mg/l at 25 +/-1degC after 4 days
[15] = system: Mythimna separata; test: Insecticidal activity against fourth-instar larval stage of Mythimna separata (Oriental armyworm) in compound-pretreated corn leaves assessed as mortality at 100 mg/l at 25 +/-1degC after 4 days
[16] = system: Mythimna separata; test: Insecticidal activity against fourth-instar larval stage of Mythimna separata (Oriental armyworm) in compound-pretreated corn leaves assessed as mortality at 200 mg/l at 25 +/-1degC after 4 days

SMILES | mortality at 0.25 µg/mL [1] [%] | mortality at 0.5 µg/mL [2] [%] | mortality at 1 µg/mL [3] [%] | mortality at 0.005 µg/mL [6] [%] | mortality at 0.01 µg/mL [7] [%] | other results
O=C(NC(=O)N(SN(C(=O)NC(=O)c1c(F)cccc1F)c1ccc(Cl)cc1)c1ccc(Cl)cc1)c1c(F)cccc1F | 25 | 85 | 100 | – | – | –
O=C(NC(=O)N(SSNc1ccc(OC(F)(F)F)cc1)c1ccc(OC(F)(F)F)cc1)c1ccccc1Cl | 30 | 60 | 100 | – | – | –
O=C(NC(=O)N(SNc1ccc(C(F)(F)F)cc1)c1ccc(C(F)(F)F)cc1)c1c(F)cccc1F | 45 | 80 | 100 | – | – | –
O=C(NC(=O)N(SSNc1ccc(C(F)(F)F)cc1)c1ccc(C(F)(F)F)cc1)c1ccccc1Cl | 0 | 60 | 70 | – | – | mortality at 2.5 µg/mL [4]: 100%
O=C(NC(=O)N(SN1CCCCC1)c1ccc(Cl)cc1)c1c(F)cccc1F | 20 | 100 | 100 | 0 | 90 | mortality at 0.0025 µg/mL [5]: 0%
O=C(NC(=O)N(SNc1ccc(OC(F)(F)F)cc1)c1ccc(OC(F)(F)F)cc1)c1c(F)cccc1F | 40 | 90 | 100 | – | – | –
O=C(NC(=O)N(SSN(C(=O)NC(=O)c1c(F)cccc1F)c1ccc(OC(F)(F)F)cc1)c1ccc(OC(F)(F)F)cc1)c1ccccc1Cl | 0 | 40 | 100 | – | – | –
O=C(NC(=O)c1ccccc1Cl)Nc1ccc(OC(F)(F)F)cc1 [TRIFLUMURON] | 20 | 40 | 95 | – | – | LC50 [8]: 12 µg/mL (≈ 33.5 µM); LC50 [9]: 49.3 µg/mL (≈ 137 µM); mortality at 2.5 µg/mL [4]: 100%
CCN(CC)SN(C(=O)NC(=O)c1c(F)cccc1F)c1ccc(Cl)cc1 | 20 | 70 | 100 | 10 | 100 | mortality at 0.0025 µg/mL [5]: 10%
O=C(NC(=O)N(SNc1ccc(Cl)cc1)c1ccc(Cl)cc1)c1c(F)cccc1F | 0 | 70 | 100 | – | – | –
O=C(NC(=O)N(SSN(C(=O)NC(=O)c1c(F)cccc1F)c1ccc(OC(F)(F)F)cc1)c1ccc(OC(F)(F)F)cc1)c1c(F)cccc1F | 20 | 50 | 100 | – | – | –
CCOC(=O)CCN(Cc1ccccc1)SN(C(=O)NC(=O)c1c(F)cccc1F)c1ccc(OC(F)(F)F)cc1 | – | – | 100 | – | 100 | mortality at 40 µg/mL [10]: 0.0025%
O=C(NC(=O)N(SSN(C(=O)NC(=O)c1ccccc1Cl)c1ccc(OC(F)(F)F)cc1)c1ccc(OC(F)(F)F)cc1)c1ccccc1Cl | 10 | 60 | 85 | – | – | mortality at 2.5 µg/mL [4]: 100%
O=C(NC(=O)N(SN1CCOCC1)c1ccc(OC(F)(F)F)cc1)c1c(F)cccc1F | 80 | 100 | 100 | 100 | 100 | LC50 [8]: 21.4 µg/mL (≈ 44.9 µM); LC50 [9]: 45.1 µg/mL (≈ 94.5 µM); mortality at 0.0025 µg/mL [5]: 20%
CCOC(=O)CCN(Cc1ccccc1)SN(C(=O)NC(=O)c1c(F)cccc1F)c1ccc(Cl)cc1 | 30 | 50 | 100 | 0 | 60 | –
O=C(NC(=O)N(SN1CCCCC1)c1ccccc1)c1c(F)cccc1F | – | – | – | – | – | mortality at 1 µg/mL [11]: 0%; mortality at 2.5 µg/mL [12]: 70%; mortality at 5 µg/mL [13]: 100%; mortality at 50 µg/mL [14]: 0%; mortality at 100 µg/mL [15]: 40%; mortality at 200 µg/mL [16]: 90%
O=C(NC(=O)N(SN(C(=O)NC(=O)c1c(F)cccc1F)c1ccc(OC(F)(F)F)cc1)c1ccc(OC(F)(F)F)cc1)c1ccccc1Cl | 50 | 95 | 100 | – | – | LC50 [8]: 31.4 µg/mL (≈ 42 µM); LC50 [9]: 40.1 µg/mL (≈ 53.6 µM)
O=C(NC(=O)N(SSNc1ccc(C(F)(F)F)cc1)c1ccc(C(F)(F)F)cc1)c1c(F)cccc1F | 10 | 70 | 100 | – | – | –
O=C(NC(=O)N(SN(C(=O)NC(=O)c1c(F)cccc1F)c1ccc(OC(F)(F)F)cc1)c1ccc(OC(F)(F)F)cc1)c1c(F)cccc1F | 20 | 55 | 100 | – | – | –
CCN(CC)SN(C(=O)NC(=O)c1c(F)cccc1F)c1ccc(OC(F)(F)F)cc1 | 60 | 100 | 100 | 100 | 100 | mortality at 0.0025 µg/mL [5]: 40%
O=C(NC(=O)c1c(F)cccc1F)Nc1ccc(Cl)cc1 [DIFLUBENZURON] | 45 | 100 | 100 | 50 | 100 | mortality at 0.0025 µg/mL [5]: 10%
CCOC(=O)CCN(Cc1ccccc1)SN(C(=O)NC(=O)c1c(F)cccc1F)c1ccccc1 | – | – | – | – | – | mortality at 1 µg/mL [11]: 20%; mortality at 2.5 µg/mL [12]: 60%; mortality at 5 µg/mL [13]: 100%; mortality at 50 µg/mL [14]: 30%; mortality at 100 µg/mL [15]: 40%; mortality at 200 µg/mL [16]: 70%
CCN(CC)SN(C(=O)NC(=O)c1c(F)cccc1F)c1ccccc1 | – | – | – | – | – | mortality at 1 µg/mL [11]: 30%; mortality at 2.5 µg/mL [12]: 100%; mortality at 5 µg/mL [13]: 100%; mortality at 50 µg/mL [14]: 20%; mortality at 100 µg/mL [15]: 40%; mortality at 200 µg/mL [16]: 70%
O=C(NC(=O)N(SN1CCOCC1)c1ccc(Cl)cc1)c1c(F)cccc1F | 80 | 100 | 100 | 30 | 100 | mortality at 0.0025 µg/mL [5]: 0%
O=C(NC(=O)N(SSNc1ccc(OC(F)(F)F)cc1)c1ccc(OC(F)(F)F)cc1)c1c(F)cccc1F | 30 | 90 | 100 | – | – | –
O=C(NC(=O)N(SN1CCCCC1)c1ccc(OC(F)(F)F)cc1)c1c(F)cccc1F | 50 | 100 | 100 | 100 | 100 | mortality at 0.0025 µg/mL [5]: 75%
